The results in this text go back to ChEMBL document CHEMBL3576847, “Discovery of 1-(3,3-dimethylbutyl)-3-(2-fluoro-4-methyl-5-(7-methyl-2-(methylamino)pyrido[2,3-d]pyrimidin-6-yl)phenyl)urea (LY3009120) as a pan-RAF inhibitor with minimal paradoxical activation and activity against BRAF or RAS mutant tumor cells” (J Med Chem, 2015).

One may read the pIC50 as the negative decadic logarithm of the IC50, by convention in mol/L. The IC50 is the concentration that gives 50% inhibition. High values mean weaker potency in that assay, low ones greater potency in that assay. The ED50 is the midpoint of the dose-response relation.

pIC50: −log10 of the molar value. Calls of active or inactive are those of the source. The rule behind the calls is not given here.

Data set [1] in a line: Paradoxical activation of RAS/RAF/MEK signaling pathway in human HCT116 cells expressing wild type BRAF assessed as ERK phosphorylation at <100 nM. It is filed as cell-based. Particulars: HCT-116.
For data set [2], the target named is T1, Serine/threonine-protein kinase B-raf (Homo sapiens, UniProt P15056, V600E). Kind of data set: Inhibition of BRAF V600E mutant in human A375 cells assessed as inhibition of ERK phosphorylation measured after 72 hrs by ELISA assay. It is filed as cell-based, A-375.
Data set [3] has as its target Dual specificity mitogen-activated protein kinase kinase; MEK1/2 (Homo sapiens, UniProt P36507+Q02750). Kind of data set: Inhibition of MEK (unknown origin).
Data set [4] can be described thus: Paradoxical activation of RAS/RAF/MEK signaling pathway in human HCT116 cells expressing wild type BRAF assessed as ERK phosphorylation at >100 nM. The class given is cell-based. Particulars: HCT-116.
The next data set has as its target GTPase KRas (Homo sapiens, UniProt P01116, G13D). Kind of data set: Inhibition of KRAS G13D mutant in human HCT116 cells assessed as inhibition of ERK phosphorylation by ELISA. It is filed as cell-based, HCT-116. The essentials:
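HCT116 cells (KRAS G13D, BRAF WT; RAF signalling via CRAF) were treated with compound, and the change in cellular phospho-ERK was measured. IC50 was taken as the concentration inhibiting phospho-ERK.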
Background: An ELISA detects its analyte on a solid surface through an enzyme-linked reagent.

Data set [5] deals with Serine/threonine-protein kinase B-raf (Homo sapiens, UniProt P15056). Kind of data set: Inhibition of wild type BRAF (unknown origin) assessed as ADP formation measured for 5 hrs by pyruvate kinase/lactate dehydrogenase coupled assay in presence of ATP, MEK1, NADH.
Data set [6] has as its system Mus musculus. Kind of data set: Toxicity in athymic nu/nu mouse xenografted with human A375 cells expressing BRAF V600E mutant assessed as body weight loss at 20 to 30 mg/kg, po bid administered for 15 days. The class given is organism-based, A-375. Particulars: in vivo, 360 h. The gist of the method: (§1)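 Nude mice bearing A375 (BRAF V600E) or HCT116 (KRAS mutant) xenografts given oral b.i.d. doses, 20 and 30 mg/kg (A375) or 40 mg/kg (HCT116), for 15 days; body weight monitored.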
(Xenograft models place foreign cells or tissue in a host animal.)

Data set [7] deals with Mus musculus. Kind of data set: In vivo inhibition of BRAF V600E mutant in human A375 cells xenografted in po dosed athymic nu/nu mouse assessed as plasma concentration required to inhibit ERK phosphorylation by 80%. The class given is functional, A-375.
The test system of data set [8] is Mus musculus. Kind of data set: In vivo inhibition of BRAF V600E mutant in human A375 cells xenografted in po dosed athymic nu/nu mouse assessed as inhibition of MEK phosphorylation by ELISA. The class given is functional, organism-based. The conditions noted are these: A-375.
In data set [9] the target is RAF proto-oncogene serine/threonine-protein kinase (Homo sapiens, UniProt P04049). Kind of data set: Inhibition of wild type CRAF (unknown origin) assessed as ADP formation measured for 5 hrs by pyruvate kinase/lactate dehydrogenase coupled assay in presence of ATP, MEK1, PEP, NADH.
The subject of data set [10] is HCT-116. Kind of data set: Antitumor activity against human HCT116 cells expressing KRAS mutant xenografted in athymic nu/nu mouse at 40 mg/kg, po bid administered for 15 days.
For data set [11], the system named is HCT-116. Kind of data set: cells. Particulars: Homo sapiens, HCT-116, 67 h.
For data set [12], the target named is T1, Serine/threonine-protein kinase B-raf. Kind of data set: Inhibition of recombinant BRAF V600E mutant (unknown origin) assessed as ADP formation measured for 5 hrs by pyruvate kinase/lactate dehydrogenase coupled assay in presence of ATP, MEK1, NADH.
The test system of data set [13] is Mus musculus. Kind of data set: In vivo inhibition of BRAF V600E mutant in human A375 cells xenografted in po dosed athymic nu/nu mouse assessed as inhibition of ERK phosphorylation by ELISA. It is filed as functional.
Data set [14] relates to Mus musculus. Kind of data set: In vivo inhibition of BRAF V600E mutant in human A375 cells xenografted in po dosed athymic nu/nu mouse assessed as plasma concentration required to inhibit ERK phosphorylation by 50%. It is filed as functional, A-375.
Data set [15] relates to Mus musculus. Kind of data set: Toxicity in athymic nu/nu mouse xenografted with human HCT116 cells expressing KRAS mutant assessed as body weight loss at 40 mg/kg, po bid administered for 15 days. It is filed as organism-based, HCT-116. The conditions noted are these: in vivo, 360 h. The gist of the method: as §1
In data set [16] the test system is A-375. Kind of data set: Antitumor activity against human A375 cells expressing BRAF V600E mutant xenografted in athymic nu/nu mouse assessed as tumor regression at 20 to 30 mg/kg, po bid administered for 15 days. It is filed as functional, organism-based. The gist of the method: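 Mice bearing A375 (BRAF V600E) or HCT116 (KRAS mutant) xenografts were dosed orally b.i.d. for 15 days. Doses were 20 and 30 mg/kg for A375 and 40 mg/kg for HCT116. Tumor volume and body weight were monitored.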

Data set [17] deals with A-375. Kind of data set: cells. Particulars: Homo sapiens, A-375, 72 h.
The target of data set [18] is Vascular endothelial growth factor receptor 2 (Homo sapiens, UniProt P35968). Kind of data set: Inhibition of KDR (unknown origin).
Vascular endothelial growth factor receptor 2, sequence (P35968 whole entry): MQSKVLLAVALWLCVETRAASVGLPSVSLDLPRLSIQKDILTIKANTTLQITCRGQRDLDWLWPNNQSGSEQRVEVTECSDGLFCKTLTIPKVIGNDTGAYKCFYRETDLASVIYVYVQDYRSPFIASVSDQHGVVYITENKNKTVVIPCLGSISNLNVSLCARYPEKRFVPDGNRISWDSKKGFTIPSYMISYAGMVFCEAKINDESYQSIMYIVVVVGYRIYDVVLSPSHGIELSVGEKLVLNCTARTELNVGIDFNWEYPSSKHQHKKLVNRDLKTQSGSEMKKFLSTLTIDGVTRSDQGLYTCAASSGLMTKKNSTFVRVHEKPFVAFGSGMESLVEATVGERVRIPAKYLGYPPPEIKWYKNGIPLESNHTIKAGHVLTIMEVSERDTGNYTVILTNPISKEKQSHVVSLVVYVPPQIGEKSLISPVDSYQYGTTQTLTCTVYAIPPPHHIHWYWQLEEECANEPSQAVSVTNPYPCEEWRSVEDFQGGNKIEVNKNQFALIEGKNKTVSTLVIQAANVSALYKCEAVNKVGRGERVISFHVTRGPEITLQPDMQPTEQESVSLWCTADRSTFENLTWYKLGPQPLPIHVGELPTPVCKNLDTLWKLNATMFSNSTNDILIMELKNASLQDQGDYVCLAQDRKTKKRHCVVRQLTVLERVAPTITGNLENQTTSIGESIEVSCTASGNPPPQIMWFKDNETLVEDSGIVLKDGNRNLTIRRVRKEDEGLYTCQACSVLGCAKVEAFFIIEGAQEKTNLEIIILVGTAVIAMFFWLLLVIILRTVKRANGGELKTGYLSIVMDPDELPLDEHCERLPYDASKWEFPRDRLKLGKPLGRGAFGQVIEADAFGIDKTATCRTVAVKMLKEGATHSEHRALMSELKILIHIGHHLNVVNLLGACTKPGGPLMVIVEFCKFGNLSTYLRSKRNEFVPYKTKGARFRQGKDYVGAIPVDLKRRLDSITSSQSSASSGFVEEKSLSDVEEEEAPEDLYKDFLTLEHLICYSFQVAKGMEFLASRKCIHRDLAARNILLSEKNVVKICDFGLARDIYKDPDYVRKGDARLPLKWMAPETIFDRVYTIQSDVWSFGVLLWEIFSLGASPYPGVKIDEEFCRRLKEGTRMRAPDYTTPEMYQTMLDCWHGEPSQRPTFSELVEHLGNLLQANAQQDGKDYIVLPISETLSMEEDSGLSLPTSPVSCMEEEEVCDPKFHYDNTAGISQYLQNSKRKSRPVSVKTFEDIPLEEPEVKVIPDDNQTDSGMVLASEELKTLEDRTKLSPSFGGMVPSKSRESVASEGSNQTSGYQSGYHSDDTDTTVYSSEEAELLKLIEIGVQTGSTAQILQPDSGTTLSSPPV

T1 sequence (P15056 2-766 V600E limits assumed): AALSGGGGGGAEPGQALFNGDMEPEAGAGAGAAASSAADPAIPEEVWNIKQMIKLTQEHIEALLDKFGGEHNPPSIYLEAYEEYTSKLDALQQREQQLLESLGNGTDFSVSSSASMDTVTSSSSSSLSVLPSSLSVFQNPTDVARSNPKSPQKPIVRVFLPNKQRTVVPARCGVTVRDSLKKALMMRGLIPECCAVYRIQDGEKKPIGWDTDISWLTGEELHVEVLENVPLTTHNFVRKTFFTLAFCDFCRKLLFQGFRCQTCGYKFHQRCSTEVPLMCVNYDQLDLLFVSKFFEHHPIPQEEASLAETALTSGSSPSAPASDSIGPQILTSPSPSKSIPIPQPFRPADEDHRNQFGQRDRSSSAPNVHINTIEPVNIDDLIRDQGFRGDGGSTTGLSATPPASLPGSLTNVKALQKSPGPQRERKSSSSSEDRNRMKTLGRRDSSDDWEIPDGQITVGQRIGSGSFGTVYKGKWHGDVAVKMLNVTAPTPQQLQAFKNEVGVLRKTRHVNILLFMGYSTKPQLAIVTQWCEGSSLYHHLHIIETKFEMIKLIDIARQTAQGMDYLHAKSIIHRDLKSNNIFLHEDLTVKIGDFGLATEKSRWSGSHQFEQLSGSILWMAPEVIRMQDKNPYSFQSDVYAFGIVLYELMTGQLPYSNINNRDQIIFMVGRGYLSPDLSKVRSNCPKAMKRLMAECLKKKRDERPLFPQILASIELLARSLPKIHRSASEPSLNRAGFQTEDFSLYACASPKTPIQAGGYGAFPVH
GTPase KRas, sequence (P01116 whole entry G13D): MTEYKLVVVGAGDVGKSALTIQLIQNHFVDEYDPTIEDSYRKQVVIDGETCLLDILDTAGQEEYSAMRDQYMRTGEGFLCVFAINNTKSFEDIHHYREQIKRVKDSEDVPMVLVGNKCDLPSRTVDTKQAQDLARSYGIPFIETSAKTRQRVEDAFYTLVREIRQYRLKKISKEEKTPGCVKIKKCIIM
Serine/threonine-protein kinase B-raf (Homo sapiens, UniProt P15056), sequence (P15056 whole entry): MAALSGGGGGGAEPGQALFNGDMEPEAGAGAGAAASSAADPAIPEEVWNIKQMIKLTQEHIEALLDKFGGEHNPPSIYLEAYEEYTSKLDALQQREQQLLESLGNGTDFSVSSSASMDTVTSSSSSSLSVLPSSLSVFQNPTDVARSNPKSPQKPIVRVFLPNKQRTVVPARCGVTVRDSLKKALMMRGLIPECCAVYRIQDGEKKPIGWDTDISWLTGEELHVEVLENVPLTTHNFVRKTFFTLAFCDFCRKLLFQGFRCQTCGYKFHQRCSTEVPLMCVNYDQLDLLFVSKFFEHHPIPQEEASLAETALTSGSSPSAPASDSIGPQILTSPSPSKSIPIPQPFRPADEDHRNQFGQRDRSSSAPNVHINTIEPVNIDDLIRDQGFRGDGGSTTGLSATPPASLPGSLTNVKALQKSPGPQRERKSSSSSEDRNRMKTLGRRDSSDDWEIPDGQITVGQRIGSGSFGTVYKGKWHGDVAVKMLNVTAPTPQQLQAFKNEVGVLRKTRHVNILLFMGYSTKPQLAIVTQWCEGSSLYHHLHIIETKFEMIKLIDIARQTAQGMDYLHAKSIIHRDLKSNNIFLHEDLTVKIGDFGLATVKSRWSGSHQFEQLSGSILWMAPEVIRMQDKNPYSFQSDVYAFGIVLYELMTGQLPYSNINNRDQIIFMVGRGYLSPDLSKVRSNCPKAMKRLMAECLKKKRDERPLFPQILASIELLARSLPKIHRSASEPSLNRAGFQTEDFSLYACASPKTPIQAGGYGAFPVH
RAF proto-oncogene serine/threonine-protein kinase, sequence (P04049 whole entry): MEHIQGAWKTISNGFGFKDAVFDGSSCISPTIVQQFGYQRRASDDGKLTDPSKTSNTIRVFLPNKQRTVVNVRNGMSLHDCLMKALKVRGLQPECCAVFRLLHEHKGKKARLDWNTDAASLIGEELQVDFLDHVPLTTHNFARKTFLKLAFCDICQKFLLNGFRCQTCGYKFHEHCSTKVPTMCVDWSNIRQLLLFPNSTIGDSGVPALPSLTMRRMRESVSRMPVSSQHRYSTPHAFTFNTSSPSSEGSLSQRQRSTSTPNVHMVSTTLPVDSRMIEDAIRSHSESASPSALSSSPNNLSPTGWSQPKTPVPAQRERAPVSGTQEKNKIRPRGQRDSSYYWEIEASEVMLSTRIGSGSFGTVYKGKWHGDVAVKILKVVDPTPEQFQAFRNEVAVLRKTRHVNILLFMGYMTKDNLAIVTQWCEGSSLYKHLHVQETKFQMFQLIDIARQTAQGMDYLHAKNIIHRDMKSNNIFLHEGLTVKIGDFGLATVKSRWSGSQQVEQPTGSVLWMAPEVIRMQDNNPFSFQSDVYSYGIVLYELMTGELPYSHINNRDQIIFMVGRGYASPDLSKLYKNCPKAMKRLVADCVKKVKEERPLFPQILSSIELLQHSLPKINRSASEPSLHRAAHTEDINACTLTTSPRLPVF

In the case of `CNc1cc2nc(C)c(-c3cc(NC(=O)NC[C@@H](O)C(C)(C)C)c(F)cc3C)cc2cn1`, the result (in data set [1]; with HCT-116 [10]; with A-375 [16]) was Active. Also, the negative logarithm of the IC50 (pIC50) is 7.66 in [2]; 6.80 at GTPase KRas; 7.41 in data set [5]; 8.14 in data set [9]; 6.76 in the data set with HCT-116 [11]; 8.11 in data set [12]. The pIC50 in the data set with A-375 [17] was 8.00; in data set [18], 6.12. Moreover, the IC50 in data set [3] stood at 15000 nM. Besides, in data set [4], the result was inactive. Further, the Activity entry in the data set with Mus musculus [6] is “Non-toxic”; with Mus musculus [14], 3.1 µM; with Mus musculus [15] it was “Non-toxic”. Besides, in the data set on Mus musculus [7], the INH came out at 7661 ng/mL. Besides, the inhibition entry in the data set on Mus musculus [8] and with Mus musculus [13] (A-375) was “Dose-dependent effect” throughout. The ED50 in the data set with Mus musculus [13] (A-375, po) came out at 1.7 mg/kg. Besides, in the data set with Mus musculus [13] (A-375, po), the ED80 was 5.7 mg/kg.
